From PubChem BioAssay
In the library only some 2% were active in any assay of this set; here they are far more common.
M5 antag = CHRM5 antagonism in calcium assay. P08912. CHO-hM5 cells, Fluo-8 calcium fluorescence, ACh EC80. inhibition, % at 3 µM. 360,000 compounds, 0.59% hits. AID 624040;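 active = inhibition above a per-plate cutoff, the mean of that plate's test compounds plus 3 SD, cut at about 27% in these data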;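 also: 0% = acetylcholine EC80 with DMSO and 100% = DMSO without agonist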
Target sequence (P08912 whole entry, looked up): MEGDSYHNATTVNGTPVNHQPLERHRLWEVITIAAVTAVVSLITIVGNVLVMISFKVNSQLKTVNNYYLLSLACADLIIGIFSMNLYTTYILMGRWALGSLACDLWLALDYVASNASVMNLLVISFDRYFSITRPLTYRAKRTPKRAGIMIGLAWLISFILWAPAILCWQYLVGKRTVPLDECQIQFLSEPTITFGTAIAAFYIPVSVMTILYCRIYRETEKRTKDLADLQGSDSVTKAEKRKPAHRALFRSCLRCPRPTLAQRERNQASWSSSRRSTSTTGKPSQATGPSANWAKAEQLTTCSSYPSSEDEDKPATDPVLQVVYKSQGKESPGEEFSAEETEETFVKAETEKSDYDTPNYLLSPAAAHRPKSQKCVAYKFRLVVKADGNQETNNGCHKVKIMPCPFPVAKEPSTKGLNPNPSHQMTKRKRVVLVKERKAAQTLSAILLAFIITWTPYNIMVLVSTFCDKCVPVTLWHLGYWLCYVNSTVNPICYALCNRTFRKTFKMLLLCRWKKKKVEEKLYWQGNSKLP
CHRM1 antagonist = blocks human M1 muscarinic receptor. P11229. CHO-K1 hM1, Fluo-8 calcium fluorescence, ACh EC80 antagonist. inhibition, % at 3 µM. 360,000 compounds, 1.3% hits. AID 588852;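 active = percent inhibition above its own plate's cutoff, namely the mean of that plate's compound wells plus 3 SD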;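 also: peak over basal fluorescence ratio during 140 s after agonist addition; 0% = ACh EC80 plus DMSO and 100% = DMSO alone without agonist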
M5 PAM = CHRM5 positive allosteric modulation; AID 624038; 360,000 compounds, 0.3% hits; activation, % at 3 µM; P08912; CHO-K1 hM5, Fluo-8 calcium, ACh EC20 PAM; 0% = ACh EC20, 100% = ACh EC100;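 active = activation above the run cutoff, the mean activation of all test compounds plus 3 SD, cut at about 18% in these data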
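Measured by: Fluo-8 calcium fluorescence; material: human M5 receptor in CHO-K1 cells; schedule: Post-acetylcholine fluorescence recording 140 s; benchmarks: low control EC20 acetylcholine (0%), high control EC100 acetylcholine (100%); read-out: Max/basal fluorescence ratio as % of EC20–EC100 ACh window; compound: single dose, 3 µM nominal final test concentration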
M1 PAM = human CHRM1 positive allosteric modulation; P11229; CHO-K1 hM1, Fluo-8 calcium fluorescence, ACh EC20; 0% = ACh EC20, 100% = maximal ACh; 360,000 compounds, 0.088% hits; activation, % at 3 µM; in the data active = activation above about 19%, passing the limit was not always enough
M5 ag = CHRM5 agonism in calcium assay; P08912; CHO-K1 hM5 cells, Fluo-8 calcium fluorescence; 0% DMSO wells, 100% maximal acetylcholine response; activation, % at 3 µM; 360,000 compounds, 0.19% hits; AID 624037;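 active = activation above the run's mean over test compounds plus 3 SD, cut at about 23% in these data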;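 also: signal is peak over basal fluorescence ratio across the kinetic read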
M1 ag = human M1 muscarinic receptor agonism | P11229 | CHO-K1 hM1, Fluo-8 calcium fluorescence, agonist mode; 0% DMSO, 100% acetylcholine EC100 | activation, % at 3 µM | 360,000 compounds, 0.33% hits;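 active = activation above the run's mean compound activation plus 3 SD, cut at about 16% in these data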;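 also: peak over basal fluorescence ratio within a 140 s kinetic read after compound addition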
The depositor's hits bear a star; · = not tested or not shown.

SMILES	M5 antag	CHRM1 antagonist	M5 PAM	M1 PAM	M5 ag	M1 ag
Cc1c(N2C(=O)CSC2c2ccccc2)c(=O)n(-c2ccccc2)n1C (stereo not given)	6.1	-7.1	2.0	8.1	-0.6	-2.9
CC(C)(C)C1CCC(CN2C(Nc3ccccc3)=NC[C@@H]2Cc2ccccc2)CC1 (stereo not given in full)	28.0*	65.1*	-20.0	-28.1	-1.5	-1.6
O=C(NCCCN1CCCC1)c1ccc2c(Cl)c3c(nc2c1)CCCC3	11.4	-1.7	-0.9	-9.8	-8.3	-10.4
CCCCC(=O)NC(=S)NNC(=O)c1ccc(Cl)cc1Cl	10.6	6.0	4.7	-4.8	1.1	24.9*
CCCC(=O)NC(=S)Nc1ccc(S(=O)(=O)Nc2ccc(OCC)cc2)cc1	5.6	14.1	3.5	7.6	24.6*	27.8*
N#CCCN1CCN(CCC#N)C1=S	8.4	1.1	-7.4	-3.0	30.3*	16.1*
O=C1Nc2ccccc2C(=O)N2[C@H](c3ccccc3)[C@@H]3C(=O)N(Cc4ccccc4)C(=O)[C@@H]3[C@H]12	17.7	-7.8	-2.2	9.3	1.2	23.3*
CC(=O)N(C)c1ccc(NC(=O)Nc2ccc(Cl)cc2)cc1	28.9*	36.2	-29.3	-15.8	7.3	4.4
CCc1ccc(NC(=O)C(CC)c2ccccc2)cc1 (stereo not given)	2.4	16.7	-1.7	-5.9	24.4*	26.0*
Cc1cccc(S(=O)(=O)NC(=O)C2(C)CCN2C(=O)C/C=C/c2ccccc2)c1 (stereo not given)	9.2	10.1	-0.4	-5.0	1.0	0.5
Cc1ccc(S(=O)(=O)N2CCC(C(=O)NCCN3CCOCC3)CC2)cc1	-1.6	1.4	0.9	-0.2	-0.6	-3.6
CC(=O)Nc1ccc(CN(C)c2c(C)nc3ccc(C(=O)N4CCN(c5ccccc5)CC4)cn23)cc1	-2.3	-8.3	-0.4	-1.5	1.9	-2.9
Cc1cc(C)cc(NS(=O)(=O)c2cc(Br)cnc2N)c1	3.6	-3.4	-3.0	0.0	-6.4	-3.4
CC(C)NC1CCC(Nc2ccnc3cc(Cl)ccc23)CC1 (stereo not given)	0.7	0.9	-5.8	-7.8	-4.2	-8.9
CCOc1ccc(NS(=O)(=O)c2ccc(NC(=S)NC(=O)CC(C)C)cc2)cc1	20.0	20.8	-2.8	9.0	10.3	17.4*
COCCn1cnnc1SCC(=O)Nc1cccc(S(=O)(=O)N(C)c2ccccc2)c1	9.8	-2.3	-3.6	9.1	-0.9	-7.3
Cc1ccnc2nc(C(=O)OCCOc3ccccc3)nn12	4.3	2.0	-11.6	-0.2	-1.3	-4.5
O=S(=O)(NCCCN1CCOCC1)c1ccc2c(c1)OCCO2	-3.8	4.2	22.1*	10.8	1.9	-4.2
CCN(CC)CC#CCOC(c1ccccc1)c1ccccc1	21.6	94.3*	-32.1	-23.0	-13.2	-5.5
CCOC(=O)c1cnc2c(Cl)cccc2c1NCCN(C)C	19.6	-11.2	45.1*	8.0	-1.4	-0.4
CCOC(=O)c1[nH]c(C)c(C(=O)N2CCN(c3ccc(OC)cc3)CC2)c1C	-3.4	-5.7	8.0	9.9	3.6	-6.4
CCOC(=O)C1CCN(C2CCN(Cc3nc(-c4ccccc4)no3)CC2)CC1	8.7	-6.4	-7.2	0.0	-5.5	-12.7
CCOC(=O)N1CCN(C(=O)c2ccc(CS(=O)c3cccc(C)c3)o2)CC1 (stereo not given)	6.8	-12.6	0.9	7.1	0.6	-1.4
COc1cccc(NC(=O)C2(C)CCN2C(=O)C2CCCCC2)c1 (stereo not given)	-1.4	5.6	-0.2	-4.6	-0.4	-4.9
Cc1ccc(-n2c(C)nc3c(cnn3-c3ccc(F)cc3)c2=O)cc1C	3.6	29.0*	-7.8	-12.1	1.8	1.2
SMILES	M5 antag	CHRM1 antagonist	M5 PAM	M1 PAM	M5 ag	M1 ag
Clc1ccc(OCCN2CCN(c3ncnc4sccc34)CC2)cc1	32.7*	25.3*	-16.6	-15.0	3.6	-1.9
CCCCCCn1nc(C(=O)OCC(=O)c2c(N)n(C)c(=O)n(C)c2=O)c2ccccc2c1=O	21.4	38.6*	-26.4	-16.6	-6.7	-2.2
C=CCc1ccccc1OCC(O)CN1CCN(c2ccc(C)cc2)CC1 (stereo not given)	-3.1	6.7	5.5	-6.7	0.6	-2.2
CC(=O)c1c(C)oc2ccc(N(C(C)=O)S(=O)(=O)c3ccc(F)cc3C)cc12	6.0	-11.7	-2.6	11.4	-4.4	-2.9
O=C(C[C@H]1C/C=C\C[C@H](Cc2ccc(F)cc2)C(=O)O[C@@H](c2ccccc2)CNC1=O)N[C@H](CO)Cc1ccccc1	15.7	8.6	-1.7	2.1	11.6	36.8*
O=C(C1CCCCC1)N1CCC2CC1c1cc(Cl)ccc12 (stereo not given)	4.6	-3.6	-4.7	-0.5	0.5	-5.4
CC1CCN(CC(=O)N2CC(=O)Nc3ccccc32)CC1	2.5	-4.2	-1.2	2.8	-2.4	-6.4
NC(=O)c1nsc(C(=O)N(c2ccccc2F)C(C(=O)NCc2ccccc2)c2ccc(O)cc2)c1N (stereo not given)	17.2	39.3*	-14.1	-22.5	4.8	0.9
COc1ccc(CN2C(=O)CN(S(C)(=O)=O)CC2(C)C(=O)NC(C)C)cc1OC (stereo not given)	0.8	·	-1.5	·	1.9	·
COc1c2ccc(OCC/C(C)=C/C(=O)C=C(C)C)cc2nc2occc12	-4.0	0.4	20.4*	2.7	2.2	-4.9
COc1ccc(-c2cc(C(F)F)n3ncc(C(=O)N4CCSCC4)c3n2)cc1	-1.0	27.3*	-3.0	-9.4	-5.3	-5.0
CN1CCN(c2ncccc2S(=O)(=O)N2CCCCC2)CC1	98.6*	98.8*	-15.3	-22.0	-11.2	-4.8
COc1cc(/C=N/NC(=O)/C(=C/c2ccccc2)CCO)ccc1O	1.4	-0.4	-2.9	4.2	-0.8	-4.4
N#Cc1ccc(NC(=S)NC(=O)C2CC2)cc1	4.2	-11.3	6.3	7.5	-1.7	-6.6
CCOC(=O)C1=CCN(S(=O)(=O)c2ccccc2C)C1c1ccc(F)cc1 (stereo not given)	4.4	1.5	-4.8	-0.6	-5.8	-8.5
Cc1c2cnn(CC(=O)NC3CCCC3)c(=O)c2c(C)n1Cc1ccccc1	20.3	-7.4	-6.3	9.3	3.9	22.9*
CCCN(C(=O)c1cccc(S(=O)(=O)N2CCCc3ccccc32)c1)C1CCS(=O)(=O)C1 (stereo not given)	-2.4	-6.3	0.3	7.8	1.4	-4.9
CC(C)(C)CC(C)(C)NCC(O)COc1ccc2c(c1)CCC2 (stereo not given)	4.6	49.1*	-12.8	-24.2	-8.7	-2.8
Cc1ccc(C(c2sc3nc(C)nn3c2O)N2CC(C)OC(C)C2)cc1 (stereo not given)	-4.2	-3.7	3.9	2.4	-7.2	-4.6
COc1ccc(CN(C)C(=O)c2cc(-c3ccccc3)nc3ccc(C)cc23)c(OC)c1	18.2	37.2*	-15.9	-16.9	2.7	-3.4
